The source made the active and inactive calls. No cut-off for these calls is given here.
Legend:
[1] = Toxicity in Wistar rat fed with palatable diet assessed as effect on spontaneous activity by measuring induction of hyperlocomotion at 3 mg/kg, ip for 13 days measured on day 1 and 13 at 24 hrs post dose; assay type: organism-based; conditions: in vivo
Summary of the method: (§1)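 Wistar rats on palatable diet, housed in pairs in home cages, received daily i.p. dosing. Spontaneous activity was recorded by an RFID system for 24 h after dosing on days 1 and 13. Results are mean ± SEM, n = 6; multiple t-test.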

[2] = Toxicity in Wistar rat fed with palatable diet assessed as effect on spontaneous activity by measuring induction of sedation at 3 mg/kg, ip for 13 days measured on day 1 and 13 at 24 hrs post dose; assay type: organism-based; conditions: in vivo; summary of the method: as §1
Rattus norvegicus [3] = test: Protection against hyperglycemia in Wistar rat fed with palatable feed assessed as decrease in plasma glucose level at 3 mg/kg, ip once daily for 14 days by spectrophotometric method; assay type: functional, organism-based
Summary of the method: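 On day 15, plasma was taken from the left carotid artery 20 min after i.p. heparin (1000 j/rat) and thiopental (70 mg/kg b.w.), and peritoneal fat was weighed. Glucose was measured by an enzymatic colorimetric test read at 500 nm. Rats had been on palatable diet with daily i.p. dosing in 1% Tween 80 for 14 days.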

Rattus norvegicus [4] = test: Protection against development of overweight in Wistar rat fed with palatable feed assessed as weight gain at 3 mg/kg, ip once daily for 14 days measured on day 14 during compound dosing relative to control; assay type: functional
Summary of the method: (§2)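 Male Wistar rats (initial 160–180 g), housed in pairs, given palatable diet (peanuts, condensed milk, milk chocolate with hazelnuts, Greek cheese) and dosed i.p. once daily in the morning for 14 days in 1% Tween 80; controls were vehicle on palatable or standard diet. Food intake was recorded three times per week and body weight daily before dosing. Results are mean ± SEM, n = 6; two-way ANOVA with Bonferroni.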

HepG2 [5] = test: Cytotoxicity against human HepG2 cells assessed as decrease in cell viability at 10 to 100 uM by MTS assay relative to control; assay type: cell-based; conditions: hepg2, 100 µM
Summary of the method: (§3)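 HepG2 hepatoma cells; viability read by MTS at 490 nm against untreated negative control. Doxorubicin and CCCP served as reference toxins. One-way ANOVA with Bonferroni.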

[6] = Toxicity in CD-1 mouse assessed as effect on spontaneous activity by measuring decrease in locomotor activity at 3 mg/kg, ip measured at 30 mins post dose for 20 mins; assay type: organism-based; conditions: in vivo
Summary of the method: (§4)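 Male CD-1 mice (20–22 g) were placed in the activity cage immediately after i.p. dosing. Distance travelled was recorded from 30 min post-dose over 20 min. Groups had 6–8 animals.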

[7] = Toxicity in CD-1 mouse assessed as effect on spontaneous activity by measuring decrease in locomotor activity at 5 mg/kg, ip measured at 30 mins post dose for 20 mins; assay type: organism-based; conditions: in vivo; summary of the method: as §4
Rattus norvegicus [8] = test: Protection against development of overweight in Wistar rat fed with preferantial feed assessed as decrease in weight gain at 3 mg/kg, ip once daily for 14 days measured daily during compound dosing; assay type: functional, organism-based; summary of the method: as §2
[9] = Metabolic stability in human liver microsomes assessed as parent compound remaining after 120 mins by UPLC analysis; assay type: ADME, Microsome; conditions: read-out: Stability
Rattus norvegicus [10] = test: Anorectic activity in Wistar rat fed with palatable diet assessed as reduction in amount of calories consumed at 3 mg/kg, ip once daily for 14 days; assay type: functional, organism-based; summary of the method: as §2
Rattus norvegicus [11] = test: Protection against development of overweight in Wistar rat fed with palatable feed assessed as decrease in weight gain at 1 mg/kg, ip once daily for 14 days measured daily during compound dosing; assay type: functional, organism-based; summary of the method: as §2
HepG2 [12] = test: Induction of phospholipidosis in human HepG2 cells assessed as increase in number of cellular lysosomes at 50 uM after 72 hrs by LYSO-ID Red and Hoechst 33342 staining based fluorescence microscopic method; assay type: cell-based; conditions: hepg2, 72 h
Histamine H3 receptor = Histamine H3 receptor (Homo sapiens, UniProt Q9Y5N1); test: Displacement of [3H]N-alpha-methylhistamine from full length recombinant human H3R expressed in HEK293 cell membranes after 90 mins by beta scintillation counting method
Summary of the method: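 Frozen crude membranes from HEK-293 cells stably expressing full-length human H3R were incubated 90 min at RT with shaking, with [3H]Nα-methylhistamine (2 nM; KD 3.08 nM) and 5–11 concentrations of test compound between 0.01 nM and 10 μM. Nonspecific binding was defined with pitolisant 10 μM. Samples were filtered on PEI-treated GF/B filters and washed with ice-cold water. Ki was derived from IC50 by Cheng-Prusoff; ≥3 experiments, each in at least duplicate.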

Rattus norvegicus [13] = test: Protection against development of overweight in Wistar rat fed with palatable feed assessed as decrease in peritoneal fat at 3 mg/kg, ip once daily for 14 days measured on day 15; assay type: functional, organism-based
Rattus norvegicus [14] = test: Protection against development of overweight in Wistar rat fed with palatable feed assessed as weight gain at 3 mg/kg, ip once daily for 14 days measured on day 9 during compound dosing relative to control; assay type: functional; summary of the method: as §2
HepG2 [15] = test: Cytotoxicity against human HepG2 cells assessed as decrease in cell viability at 10 uM by MTS assay relative to control; assay type: cell-based; conditions: hepg2, 10 µM
Summary of the method: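 HepG2 human hepatoma cells (ATCC HB-8065) were exposed to the test compound at concentrations that included 10 and 100 μM. Viability was read by the MTS assay at 490 nm absorbance and expressed relative to an untreated negative control. Doxorubicin and CCCP served as reference toxins. Significance was tested by one-way ANOVA with Bonferroni's comparison test.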

Rattus norvegicus [16] = test: Protection against development of overweight in Wistar rat fed with palatable feed assessed as decrease in weight gain at 3 mg/kg, ip once daily for 14 days; assay type: functional, organism-based; summary of the method: as §2
HepG2 [17] = test: Cytotoxicity against human HepG2 cells assessed as decrease in cell viability at 1 uM by MTS assay relative to control; assay type: cell-based; conditions: hepg2, 1 µM; summary of the method: as §3

Sequence of Histamine H3 receptor (Q9Y5N1 whole entry): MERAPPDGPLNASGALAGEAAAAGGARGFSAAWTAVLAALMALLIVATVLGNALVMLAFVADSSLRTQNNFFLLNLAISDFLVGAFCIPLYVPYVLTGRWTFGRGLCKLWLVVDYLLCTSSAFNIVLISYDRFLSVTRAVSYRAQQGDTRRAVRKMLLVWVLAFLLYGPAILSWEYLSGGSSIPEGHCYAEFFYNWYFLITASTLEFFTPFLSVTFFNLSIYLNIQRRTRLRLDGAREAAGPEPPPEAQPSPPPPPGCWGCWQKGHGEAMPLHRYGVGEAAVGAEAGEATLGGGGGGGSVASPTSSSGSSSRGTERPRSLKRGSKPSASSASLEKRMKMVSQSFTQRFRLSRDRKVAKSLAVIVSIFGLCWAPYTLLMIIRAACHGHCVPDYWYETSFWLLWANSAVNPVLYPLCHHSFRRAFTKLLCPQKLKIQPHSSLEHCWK

Structure (SMILES) | Ki (Histamine H3 receptor) | further results
CC(=O)c1ccc(OCCCN2CCN(c3ccncc3)CC2)cc1 | 10.2 nM | Activity [1]: Non-Toxic; Activity [2]: Non-Toxic; Activity (Rattus norvegicus [3]): Active; Activity (Rattus norvegicus [4]): 7.89%; Activity (HepG2 [5]): 10%; Activity [6]: Non-Toxic; Activity [7]: Toxic; Activity (Rattus norvegicus [8]): Active; remaining at 2 h [9]: 91.3%; Activity (Rattus norvegicus [10]): Active; Activity (Rattus norvegicus [11]): inactive; Activity (HepG2 [12]): Non-Toxic; Activity (Rattus norvegicus [13]): Active; Activity (Rattus norvegicus [14]): 8.64%
CC(=O)c1ccc(OCCCN2CCN(C(=O)C3CCCO3)CC2)cc1 (centres undefined) | 4890 nM | 
CC(=O)c1ccc(OCCCCN2CCN(c3cnccn3)CC2)cc1 | 1230 nM | 
CC(=O)c1ccc(OCCCCN2CCN(C(=O)C3CCCO3)CC2)cc1 (centres undefined) | > 10000 nM | 
CCC(=O)c1ccc(OCCCN2CCN(c3ncccn3)CC2)cc1 | 1720 nM | 
CCC(=O)c1ccc(OCCCCN2CCN(c3ccccn3)CC2)cc1 | 1440 nM | 
CC(=O)c1ccc(OCCCN2CCN(c3cnccn3)CC2)cc1 | 2320 nM | 
CCC(=O)c1ccc(OCCCCN2CCN(c3cnccn3)CC2)cc1 | 4040 nM | 
CC(=O)c1ccc(OCCCCN2CCN(c3ccncc3)CC2)cc1 | 115 nM | 
CCC(=O)c1ccc(OCCCN2CCN(c3ccccn3)CC2)cc1 | 377 nM | 
CC(=O)N1CCN(c2ccc(OCC3COC(Cn4ccnc4)(c4ccc(Cl)cc4Cl)O3)cc2)CC1 (centres undefined) [KETOCONAZOLE] |  | Activity (HepG2 [12]): Toxic
CC(=O)c1ccc(OCCCCN2CCN(c3cccnc3)CC2)cc1 | 908 nM | 
CCC(=O)c1ccc(OCCCCN2CCN(c3ncccn3)CC2)cc1 | 3630 nM | 
CC(=O)c1ccc(OCCCCN2CCN(c3ccccn3)CC2)cc1 | 3700 nM | 
CCC(=O)c1ccc(OCCCCN2CCN(C(=O)C3CCCO3)CC2)cc1 (centres undefined) | > 10000 nM | 
N#CC(C#N)=NNc1cccc(Cl)c1 [CARBONYL CYANIDE M-CHLOROPHENYLHYDRAZONE] |  | Activity (HepG2 [15]): > 50%
CC(=O)c1ccc(OCCCN2CCN(c3ccccn3)CC2)cc1 | 315 nM | 
CC(=O)c1ccc(OCCCN2CCN(c3ncccn3)CC2)cc1 | 2450 nM | 
CCC(=O)c1ccc(OCCCN2CCN(c3ccncc3)CC2)cc1 | 5.2 nM | Activity [6]: Non-Toxic; Activity [7]: Toxic; Activity (Rattus norvegicus [16]): inactive
CCC(=O)c1ccc(OCCCN2CCN(C(=O)C3CCCO3)CC2)cc1 (centres undefined) | 1390 nM | 
CCC(=O)c1ccc(OCCCN2CCN(c3cnccn3)CC2)cc1 | 3390 nM | 
CC(=O)c1ccc(OCCCN2CCN(c3cccnc3)CC2)cc1 | 499 nM | 
CCC(=O)c1ccc(OCCCN2CCN(c3cccnc3)CC2)cc1 | 192 nM | 
COc1cccc2c1C(=O)c1c(O)c3c(c(O)c1C2=O)C[C@@](O)(C(=O)CO)C[C@@H]3O[C@H]1C[C@H](N)[C@H](O)[C@H](C)O1 [DOXORUBICIN] |  | Activity (HepG2 [17]): > 50%
CC(=O)c1ccc(OCCCCN2CCN(c3ncccn3)CC2)cc1 | 1630 nM | 
CCC(=O)c1ccc(OCCCCN2CCN(c3ccncc3)CC2)cc1 | 15.4 nM | 
CCC(=O)c1ccc(OCCCCN2CCN(c3cccnc3)CC2)cc1 | 1390 nM | 
